This passage reports Activity and inhibition results from ChEMBL document CHEMBL1142895, “Discovery of a new insecticide lead by optimizing a target-diverse scaffold: tetrazolinone derivatives” (2007).

The source made the active and inactive calls. The calls are words filed in the database; no cut-off is given here.

For assay [1], the system named is Brassica rapa subsp. oleifera. Description: Herbicidal activity against Brassica campestris at 450 g ai/ha in greenhouse in vivo test. The assay is classed as functional, organism-based.
For assay [2], the system named is Cucumis sativus. The assay is described as follows: Inhibition of root growth of Cucumis sativus at 100 mg/L. The class given is functional. In a few lines:
(§1)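 Seeds of each species were grown in Petri dishes with 10 seeds per dish, at 28 °C, 70–80% RH, 16:8 h light:dark photoperiod and 3000 lx light for 5 days. Root and stem lengths were measured for the 10 seeds and averaged. Each test and its controls were run in three replicates, and the data were given probit analysis.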

Assay [3] has as its system Sorghum bicolor. Description: Inhibition of stem growth of Sorghum bicolor at 100 mg/L. The class given is functional. The method, boiled down:
as §1

The subject of assay [4] is Radish. The assay is described as follows: Inhibition of stem growth of Raphanus sativus at 100 mg/L. The class given is functional. The method, boiled down: as §1
The subject of assay [5] is Radish. Description: Inhibition of root growth of Raphanus sativus at 100 mg/L. The class given is functional. In a few lines:
as §1

Assay [6] concerns Cucumis sativus. Description: Herbicidal activity against Cucumis sativus at 450 g ai/ha in greenhouse in vivo test. The assay is classed as functional, organism-based.
The test system of assay [7] is Sorghum bicolor. Description: Herbicidal activity against Sorghum bicolor at 450 g ai/ha in greenhouse in vivo test. The assay is classed as functional, organism-based.
The test system of assay [8] is Brassica rapa subsp. oleifera. Description: Inhibition of stem growth of Brassica campestris at 100 mg/L. The class given is functional. In a few lines: as §1
In assay [9] the test system is Echinochloa crus-galli. Description: Herbicidal activity against Echinochloa crus-galli at 450 g ai/ha in greenhouse in vivo test. The assay is classed as functional, organism-based.
The subject of assay [10] is Cucumis sativus. The assay is described as follows: Inhibition of stem growth of Cucumis sativus at 100 mg/L. The class given is functional. The method, boiled down:
as §1

In assay [11] the test system is Triticum aestivum. The assay is described as follows: Inhibition of root growth of Triticum aestivum at 100 mg/L. The assay is classed as functional. In a few lines: as §1
Assay [12] relates to Radish. The assay is described as follows: Herbicidal activity against Raphanus sativus at 450 g ai/ha in greenhouse in vivo test. The class given is functional, organism-based.
Assay [13] relates to Triticum aestivum. The assay is described as follows: Herbicidal activity against Triticum aestivum at 450 g ai/ha in greenhouse in vivo test. The class given is functional, organism-based.
Assay [14] deals with Brassica rapa subsp. oleifera. Description: Inhibition of root growth of Brassica campestris at 100 mg/L. The class given is functional. In a few lines:
as §1

For a further assay, the system named is Aphis. Description: Insecticidal activity against Aphis medicagini at 250 mg/L. The class given is functional. In a few lines: (§2)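 Groups of 10 of each species were placed in glass Petri dishes and sprayed with test solution using a Potter sprayer. After air-drying, they were held under normal rearing conditions. Mortality at 72 h was taken from the number and size of live larvae relative to untreated controls.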

Assay [15] has as its system Triticum aestivum. Description: Inhibition of stem growth of Triticum aestivum at 100 mg/L. The assay is classed as functional. In a few lines: as §1
The test system of the next assay is Tetranychus cinnabarinus. Description: Insecticidal activity against Tetranychus cinnabarinus at 250 mg/L. The class given is functional. The method, boiled down: as §2
For assay [16], the system named is Echinochloa crus-galli. Description: Inhibition of root growth of Echinochloa crus-galli at 100 mg/L. The assay is classed as functional. In a few lines: as §1
In assay [17] the test system is Sorghum bicolor. The assay is described as follows: Inhibition of root growth of Sorghum bicolor at 100 mg/L. The assay is classed as functional. The method, boiled down:
as §1

For assay [18], the system named is Echinochloa crus-galli. Description: Inhibition of stem growth of Echinochloa crus-galli at 100 mg/L. The assay is classed as functional. In a few lines: as §1

In general, inhibition refers to the share of the control response that was lost under treatment. Low values mean a response near the control, high ones a response far below the control. Regarding `COc1cccc(Cn2nnn(-c3ccc(Cl)cc3)c2=O)c1`, the result (in [1]; with Cucumis sativus [6]; with Sorghum bicolor [7]; in the assay on Echinochloa crus-galli [9]; in the assay on Radish [12]; with Triticum aestivum [13]) was inactive. Moreover, the inhibition at 100 µg/mL (in the assay with Cucumis sativus [2]; in the assay with Sorghum bicolor [3]; with Radish [4]; in the assay on Radish [5]; in assay [8]; with Cucumis sativus [10]) was 0% in each case. Also, the inhibition at 100 µg/mL (with Triticum aestivum [11]; in assay [14]; with Triticum aestivum [15]; with Echinochloa crus-galli [16]; in the assay on Sorghum bicolor [17]; with Echinochloa crus-galli [18]) was 0% each time. The Activity is 3.3% in the assay on Aphis and 0% in the assay with Tetranychus cinnabarinus.
